The values that follow come from ChEMBL document CHEMBL1221258, “Biaryl substituted hydantoin compounds as TACE inhibitors” (Bioorg Med Chem Lett, 2010).

The target of series [1] is Disintegrin and metalloproteinase domain-containing protein 17 (Homo sapiens, UniProt P78536). Kind of series: Inhibition of TACE assessed as inhibition of pro-TNFalpha peptide cleavage.
Series [2] concerns Rattus norvegicus. Kind of series: Clearance in rat at 3 mg/kg, iv. In kind it is ADME, organism-based. Details: dose 3 mg/kg, route intravenous. The conditions noted are these: in vivo. A digest of the protocol:
(§1)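 Rats were dosed separately at 3 mg/kg iv and 10 mg/kg po. Reported parameters were AUC (µM h), T1/2 (h), Cl (L/h/kg) and Vss (L/kg) after iv dosing, and AUC, Cmax (µM), Tmax (h) and F% after oral dosing.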

The subject of series [3] is Rattus norvegicus. Briefly: Half life in rat at 3 mg/kg, iv. In kind it is ADME, organism-based. Details: dose 3 mg/kg, route intravenous. As to conditions: in vivo. A digest of the protocol: as §1
Series [4] deals with Stromelysin-1 (Homo sapiens) (UniProt P08254). Kind of series: Inhibition of MMP3.
Stromelysin-1 (Homo sapiens), sequence (P08254 100-477 limits assumed): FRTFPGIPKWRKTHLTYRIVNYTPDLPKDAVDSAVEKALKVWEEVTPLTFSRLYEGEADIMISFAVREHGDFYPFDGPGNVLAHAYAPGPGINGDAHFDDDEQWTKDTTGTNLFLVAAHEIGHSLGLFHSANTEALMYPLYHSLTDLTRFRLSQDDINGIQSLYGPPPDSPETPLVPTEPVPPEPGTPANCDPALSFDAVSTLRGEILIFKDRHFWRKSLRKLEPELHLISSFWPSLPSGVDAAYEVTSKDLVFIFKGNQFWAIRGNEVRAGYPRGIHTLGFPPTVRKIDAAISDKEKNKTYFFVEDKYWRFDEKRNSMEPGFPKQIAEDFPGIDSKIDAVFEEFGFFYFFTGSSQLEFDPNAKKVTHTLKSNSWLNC
Series [5] addresses Matrix metalloproteinase-9 (Homo sapiens) (UniProt P14780). Kind of series: Inhibition of MMP9.
Series [6] deals with T1, Disintegrin and metalloproteinase domain-containing protein 10 (Homo sapiens) (UniProt O14672).
T1 sequence (whole entry): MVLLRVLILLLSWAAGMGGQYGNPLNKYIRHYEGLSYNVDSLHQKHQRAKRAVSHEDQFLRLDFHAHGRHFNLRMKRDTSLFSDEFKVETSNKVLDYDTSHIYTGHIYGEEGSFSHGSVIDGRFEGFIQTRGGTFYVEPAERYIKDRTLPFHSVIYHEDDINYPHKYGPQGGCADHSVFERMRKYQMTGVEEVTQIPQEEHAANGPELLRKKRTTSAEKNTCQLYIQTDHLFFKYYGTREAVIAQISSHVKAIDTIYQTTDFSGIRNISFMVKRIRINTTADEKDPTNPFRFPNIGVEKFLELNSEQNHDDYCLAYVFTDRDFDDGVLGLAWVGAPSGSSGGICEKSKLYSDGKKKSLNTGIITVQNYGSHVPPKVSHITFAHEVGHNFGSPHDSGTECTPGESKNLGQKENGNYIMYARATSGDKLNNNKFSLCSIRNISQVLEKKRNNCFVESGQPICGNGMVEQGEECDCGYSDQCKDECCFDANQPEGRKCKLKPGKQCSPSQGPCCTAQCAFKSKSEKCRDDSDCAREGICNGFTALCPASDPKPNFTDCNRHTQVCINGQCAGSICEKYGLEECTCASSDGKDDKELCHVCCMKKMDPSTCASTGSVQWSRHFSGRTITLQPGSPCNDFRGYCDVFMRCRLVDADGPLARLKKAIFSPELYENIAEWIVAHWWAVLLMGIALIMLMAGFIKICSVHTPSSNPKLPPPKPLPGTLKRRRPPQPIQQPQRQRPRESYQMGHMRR
Briefly: Inhibition of ADAM10.

The target of series [7] is 72 kDa type IV collagenase (Homo sapiens) (UniProt P08253). Briefly: Inhibition of MMP2.
72 kDa type IV collagenase (Homo sapiens), sequence (P08253 110-660 limits assumed): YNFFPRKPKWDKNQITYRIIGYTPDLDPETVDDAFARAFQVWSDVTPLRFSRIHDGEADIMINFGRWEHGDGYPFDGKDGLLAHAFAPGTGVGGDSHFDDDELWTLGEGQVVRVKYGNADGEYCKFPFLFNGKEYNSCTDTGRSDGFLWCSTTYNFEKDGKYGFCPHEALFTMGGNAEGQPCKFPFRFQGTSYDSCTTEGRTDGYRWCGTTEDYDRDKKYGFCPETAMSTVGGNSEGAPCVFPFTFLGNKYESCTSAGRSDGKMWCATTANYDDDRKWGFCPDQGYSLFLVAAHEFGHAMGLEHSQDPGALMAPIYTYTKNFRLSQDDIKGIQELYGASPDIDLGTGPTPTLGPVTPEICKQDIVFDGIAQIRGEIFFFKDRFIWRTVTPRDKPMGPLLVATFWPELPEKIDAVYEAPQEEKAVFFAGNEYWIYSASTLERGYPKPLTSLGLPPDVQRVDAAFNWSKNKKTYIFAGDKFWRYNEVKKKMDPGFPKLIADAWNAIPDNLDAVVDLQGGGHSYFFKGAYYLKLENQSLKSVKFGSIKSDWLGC
In series [8] the test system is Rattus norvegicus. Kind of series: Volume of distribution at steady state in rat at 3 mg/kg, iv. In kind it is ADME, organism-based. Details: dose 3 mg/kg, route intravenous. The conditions noted are these: in vivo. A digest of the protocol:
as §1

For series [9], the target named is Matrix metalloproteinase-14 (Homo sapiens) (UniProt P50281). Kind of series: Inhibition of MMP14.
A short description of series [10]: AUC in rat at 10 mg/kg, po. In kind it is ADME, organism-based. Details: dose 10 mg/kg, route oral. The conditions noted are these: plasma.
A short description of series [11]: Tmax in rat at 10 mg/kg, po. In kind it is ADME, organism-based. The conditions noted are these: in vivo. The arrangement: dose 10 mg/kg, route oral. A digest of the protocol: as §1
Series [12] in a line: Oral bioavailability in rat at 10 mg/kg. In kind it is ADME, organism-based. The conditions noted are these: in vivo. In a few lines: as §1
The target of series [13] is T2, Matrilysin (Homo sapiens) (UniProt P09237).
T2 sequence (whole entry): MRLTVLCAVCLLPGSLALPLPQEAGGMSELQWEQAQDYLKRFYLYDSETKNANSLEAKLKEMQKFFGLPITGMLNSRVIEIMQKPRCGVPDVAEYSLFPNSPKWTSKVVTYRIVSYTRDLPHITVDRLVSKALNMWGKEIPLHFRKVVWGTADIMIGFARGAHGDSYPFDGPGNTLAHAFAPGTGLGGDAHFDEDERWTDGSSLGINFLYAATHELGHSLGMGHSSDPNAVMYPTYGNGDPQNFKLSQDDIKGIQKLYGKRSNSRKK
Briefly: Inhibition of MMP7.

Series [14] has as its target Collagenase 3 (Homo sapiens) (UniProt P45452). Kind of series: Inhibition of MMP13.
The test system of series [15] is Rattus norvegicus. Briefly: AUC in rat at 3 mg/kg, iv. In kind it is ADME, organism-based, Plasma. The arrangement: dose 3 mg/kg, route intravenous. As to conditions: in vivo.
For series [16], the target named is T3, Interstitial collagenase (Homo sapiens) (UniProt P03956).
T3 sequence (whole entry): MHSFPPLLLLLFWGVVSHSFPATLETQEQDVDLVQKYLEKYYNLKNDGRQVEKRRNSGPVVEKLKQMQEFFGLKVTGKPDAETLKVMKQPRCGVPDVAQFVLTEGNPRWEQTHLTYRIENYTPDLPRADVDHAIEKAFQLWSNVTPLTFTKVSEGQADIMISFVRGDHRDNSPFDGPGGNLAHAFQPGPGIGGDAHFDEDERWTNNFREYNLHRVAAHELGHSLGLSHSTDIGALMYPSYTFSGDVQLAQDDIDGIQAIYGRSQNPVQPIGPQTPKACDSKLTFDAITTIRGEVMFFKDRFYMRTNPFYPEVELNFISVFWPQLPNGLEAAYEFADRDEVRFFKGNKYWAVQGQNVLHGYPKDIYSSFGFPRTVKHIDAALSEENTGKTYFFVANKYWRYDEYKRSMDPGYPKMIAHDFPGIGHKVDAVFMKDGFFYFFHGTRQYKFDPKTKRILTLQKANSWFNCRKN
Kind of series: Inhibition of MMP1.

Series [17] is described as follows: Cmax in rat at 10 mg/kg, po. In kind it is ADME, organism-based. Details: dose 10 mg/kg, route oral. As to conditions: in vivo. A digest of the protocol:
as §1

Matrix metalloproteinase-9 (Homo sapiens), sequence (P14780 whole entry, the tested form may be a part): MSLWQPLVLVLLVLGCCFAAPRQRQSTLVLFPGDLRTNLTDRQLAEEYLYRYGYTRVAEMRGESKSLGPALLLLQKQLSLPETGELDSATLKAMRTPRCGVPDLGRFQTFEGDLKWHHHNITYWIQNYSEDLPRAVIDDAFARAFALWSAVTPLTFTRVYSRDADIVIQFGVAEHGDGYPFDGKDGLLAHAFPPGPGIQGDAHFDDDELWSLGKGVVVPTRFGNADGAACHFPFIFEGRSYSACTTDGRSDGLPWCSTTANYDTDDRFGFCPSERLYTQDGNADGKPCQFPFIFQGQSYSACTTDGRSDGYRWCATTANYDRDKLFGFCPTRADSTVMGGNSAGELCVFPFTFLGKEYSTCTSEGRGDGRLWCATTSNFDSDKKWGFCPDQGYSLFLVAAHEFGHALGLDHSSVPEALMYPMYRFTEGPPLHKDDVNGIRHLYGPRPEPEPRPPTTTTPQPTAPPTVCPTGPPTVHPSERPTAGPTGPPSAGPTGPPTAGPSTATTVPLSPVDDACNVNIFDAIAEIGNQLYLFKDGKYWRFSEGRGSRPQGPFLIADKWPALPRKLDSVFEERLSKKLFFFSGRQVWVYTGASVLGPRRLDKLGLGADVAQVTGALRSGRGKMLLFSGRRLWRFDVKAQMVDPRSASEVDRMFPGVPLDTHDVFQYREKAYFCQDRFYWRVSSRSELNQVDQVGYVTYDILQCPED
Disintegrin and metalloproteinase domain-containing protein 17, sequence (P78536 whole entry, the tested form may be a part): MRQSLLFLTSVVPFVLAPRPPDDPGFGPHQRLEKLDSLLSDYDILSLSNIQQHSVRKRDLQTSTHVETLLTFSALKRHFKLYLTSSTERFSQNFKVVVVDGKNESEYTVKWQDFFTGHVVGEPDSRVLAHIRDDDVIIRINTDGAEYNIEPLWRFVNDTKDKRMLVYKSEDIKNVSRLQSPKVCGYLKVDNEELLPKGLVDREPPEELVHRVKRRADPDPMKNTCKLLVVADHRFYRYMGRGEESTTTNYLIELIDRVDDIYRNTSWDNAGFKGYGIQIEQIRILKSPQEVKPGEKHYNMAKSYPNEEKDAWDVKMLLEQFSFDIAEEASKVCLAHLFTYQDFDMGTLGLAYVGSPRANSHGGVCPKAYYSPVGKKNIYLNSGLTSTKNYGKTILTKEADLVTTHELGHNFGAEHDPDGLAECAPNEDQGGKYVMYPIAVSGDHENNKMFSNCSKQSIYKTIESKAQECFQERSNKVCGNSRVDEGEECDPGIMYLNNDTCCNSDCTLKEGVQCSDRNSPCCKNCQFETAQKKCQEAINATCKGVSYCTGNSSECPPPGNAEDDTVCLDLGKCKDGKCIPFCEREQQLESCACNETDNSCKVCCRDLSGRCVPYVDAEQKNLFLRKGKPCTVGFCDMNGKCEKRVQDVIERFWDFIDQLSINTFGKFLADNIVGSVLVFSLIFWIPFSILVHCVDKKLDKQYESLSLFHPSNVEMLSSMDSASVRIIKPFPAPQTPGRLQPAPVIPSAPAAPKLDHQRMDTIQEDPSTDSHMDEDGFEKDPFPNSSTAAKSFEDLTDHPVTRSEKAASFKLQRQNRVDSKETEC

In the case of `O=C1NC(=O)[C@](CN2Cc3ccc(F)cc3C2=O)(c2ccc(-c3c[nH]c(=O)c(Cl)c3)cc2)N1`, the Ki (commonly the dissociation constant of the complex between target and ligand, obtained from inhibition or displacement) in [1] was 0.1 nM.
Consider `COc1ccc2c(c1)C(=O)N(C[C@@]1(c3ccc(-c4cncnc4)cc3)NC(=O)NC1=O)C2`, for which, in series [1], the Ki was determined as 0.9 nM.
Same read-out and setting: for `COc1ccc2c(c1)C(=O)N(C[C@@]1(c3ccc(-c4cccc(-c5csc(C)n5)c4)cc3)NC(=O)NC1=O)C2` the value was 31 nM; for `COc1ccc2c(c1)C(=O)N(C[C@@]1(c3ccc(Oc4ccc5cnccc5c4)cc3)NC(=O)NC1=O)C2`, 8 nM; for `COc1ccc2c(c1)C(=O)N(C[C@@]1(c3ccc(-c4ccc(C(N)=O)cc4)cc3)NC(=O)NC1=O)C2`, 3 nM.
On to `O=C1NC(=O)[C@](CN2Cc3ccc(F)cc3C2=O)(c2ccc(-c3ccc(=O)[nH]c3)cc2)N1`, for which the Ki in series [1] is 0.2 nM.
Same read-out and setting: the result for `COC(=O)c1ccc(-c2ccc([C@]3(CN4Cc5ccc(OC)cc5C4=O)NC(=O)NC3=O)cc2)cc1` reads 9 nM.
Regarding `COc1ccc2c(c1)C(=O)N(C[C@@]1(c3ccc(-c4ccnc(N)c4)cc3)NC(=O)NC1=O)C2`, the Ki in [1] stood at 1.4 nM.
Regarding `COc1ccc2c(c1)C(=O)N(C[C@@]1(c3ccc(-c4cnn(C)c4)cc3)NC(=O)NC1=O)C2`, in [2], the CL came to 55 mL/min/kg. The molecule further showed a t1/2 in series [3] of 4.4 h. Besides, the INH is 430 nM in series [4]; 122 nM in series [5]; 187 nM in series [6]; 24 nM in series [7]; 19 nM in [9]; above 40 µM in series [13]. Further, the INH in series [14] was 202 nM; in series [16], 718 nM. In series [8], the Vdss (commonly a proportionality between amount in the body and measured concentration, not a real space) worked out at 0.3 L/kg. The results for the area under the curve (AUC) in series [10] and in series [15] were 22.2 µM·h and 36.2 µM·h, respectively. Besides, the Tmax (as a rule, the time at which the peak concentration occurs) in [11] turned out to be 2 h. The bioavailability (usually the share of a dose that reaches the circulation, judged against a reference dose that is usually intravenous) in [12] turned out to be 18%. In series [17], the highest level (Cmax) was 4.45 µM.
With `COc1ccc2c(c1)C(=O)N(C[C@@]1(c3ccc(Oc4ccncc4)cc3)NC(=O)NC1=O)C2`, the Ki in series [1] was 7 nM.
Still for that read-out and setting: the result for `COc1ccc2c(c1)C(=O)N(C[C@@]1(c3ccc(-c4nccs4)cc3)NC(=O)NC1=O)C2` reads 0.6 nM.
Consider `COc1ccc2c(c1)C(=O)N(C[C@@]1(c3ccc(-c4ccnc(C)c4)cc3)NC(=O)NC1=O)C2`, for which the CL in series [2] stood at 91.7 mL/min/kg. This molecule also came in with a t1/2 in series [3] of 4.4 h. Further, the INH amounted to 434 nM in [4]; 212 nM in series [5]; 253 nM in series [6]; 86 nM in [7]; 36 nM in series [9]; 30 µM in series [13]. The INH in series [14] turned out to be 194 nM; in [16], 1740 nM. In addition, in series [8], the Vdss amounted to 0.3 L/kg. In series [1], the Ki stood at 0.5 nM. Also, the area under the curve (AUC) – broadly, concentration integrated over time – in series [10] is 13 µM·h; in [15], 21 µM·h. In series [11], the Tmax amounted to 1.7 h. Further, the bioavailability in [12] came to 19%. In addition, in series [17], the Cmax (as a rule, the highest concentration seen after dosing) was 3.3 µM.
As for `COc1ccc2c(c1)C(=O)N(C[C@@]1(c3ccc(-c4ccncc4)cc3)NC(=O)NC1=O)C2`, the Ki in [1] was determined as 0.6 nM.
The same measure, in the same setting: for `COc1ccc2c(c1)C(=O)N(C[C@@]1(c3ccc(C4(C)NC(=O)NC4=O)cc3)NC(=O)NC1=O)C2` (stereo partly drawn) the value was 2.6 nM.
The molecule `COc1ccc2c(c1)C(=O)N(C[C@@]1(c3ccc(-c4cccnc4)cc3)NC(=O)NC1=O)C2` returned a CL in series [2] of 103 mL/min/kg. This molecule registered a t1/2 in [3] of 4.3 h. For the same molecule, the INH in [4] amounted to 3.61 nM; in series [5], 124 nM; in [6] it was 216 nM; in series [9], 25 nM; in [13], 17.4 µM; in [14] it was 155 nM. The same molecule had an INH in [16] of 655 nM. The Vdss in [8] came out at 0.3 L/kg. For the same molecule, the AUC in series [10] amounted to 9.1 µM·h; in series [15], 19 µM·h. Besides, in [11], the Tmax is 0.58 h. Also, in [12], the bioavailability worked out at 14.1%. The Cmax in series [17] is 2.96 µM.
`COc1ccc2c(c1)C(=O)N(C[C@@]1(c3ccc(-c4cc(-c5ccccc5)no4)cc3)NC(=O)NC1=O)C2`: in series [1], the inhibition constant (Ki) worked out at 28 nM.
Same read-out and setting: for `O=C1NC(=O)[C@](CN2Cc3ccc(F)cc3C2=O)(c2ccc(-c3ccc(C(F)(F)F)cc3)cc2)N1` the value was 18 nM; for `O=C1NC(=O)[C@](CN2Cc3ccc(F)cc3C2=O)(c2ccc(-c3ccc(F)cc3F)cc2)N1`, 2 nM.
